Key:
[1] = (§1) Cytotoxicity against human Calu-3 cells infected with SARS-COV-2 by celltiter-glo luminescent cell viability assay; type: cell-based; settings: Calu-3 cells infected with SARS-COV-2
Outline: (§2)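 Compound-exposed cells assessed by CellTiter-Glo luminescence versus DMSO control; CC50 from dose-response.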

[2] = system: SARS-CoV-2; test: Antiviral activity against SARS-COV 2 infected in human Calu-3 cells assessed as inhibition of viral replication at MOI of 0.01 and incubated after 2 hrs post infection for 48 hrs by direct yield reduction assay; type: functional, organism-based; settings: Severe acute respiratory syndrome coronavirus 2, Calu-3
[3] = Selectivity index, ratio of CC50 for human Calu-3 cells infected with SARS-COV-2 to IC50 for SARS-COV 2 infected in human Calu-3 cells; type: toxicity, cell-based; settings: read-out: Selectivity Index
[4] = system: SARS-CoV-2; test: Antiviral activity against SARS-COV 2 infected in human Calu-3 cells assessed as inhibition of viral replication at MOI of 0.01 followed by removal of test compound after cell virus adsorption incubated for 72 hrs by ENTRY-DYRA method; type: functional, organism-based; settings: Severe acute respiratory syndrome coronavirus 2, Calu-3, 72 h
[5] = system: Huh-7; test: Cytotoxicity against human Huh-7 cells infected with SARS-COV-2 assessed as reduction in cell viability by celltiter-glo luminescent cell viability assay; type: cell-based; settings: huh-7; outline: as §2
[6] = system: SARS-CoV-2; test: Antiviral activity against SARS-COV 2 infected in human Huh-7 cells assessed as inhibition of viral replication at MOI of 0.01 and incubated after 2 hrs post infection for 48 hrs by direct yield reduction assay; type: functional, organism-based; settings: Severe acute respiratory syndrome coronavirus 2, Huh-7
[7] = Selectivity index, ratio of CC50 for human Huh-7 cells infected with SARS-COV-2 to IC50 for SARS-COV 2 infected in human Huh-7; type: toxicity; settings: read-out: Selectivity Index
[8] = system: Vero C1008; test: (§3) Cytotoxicity against African green monkey Vero E6 cells infected with SARS-COV-2 by celltiter-glo luminescent cell viability assay; type: cell-based; settings: chlorocebus sabaeus, vero c1008; outline: as §2
[9] = system: Caco-2; test: Cytotoxicity against human Caco2 cells infected with SARS-COV-2 assessed as reduction in cell viability by celltiter-glo luminescent cell viability assay; type: cell-based; outline: as §2
[10] = system: SARS-CoV-2; test: Antiviral activity against SARS-COV 2 infected in human Caco-2 cells assessed as inhibition of viral replication at MOI of 0.01 and incubated after 2 hrs post infection for 48 hrs by immunodetection assay; type: functional, organism-based; settings: Severe acute respiratory syndrome coronavirus 2, Caco-2
[11] = Selectivity index, ratio of CC50 for human Caco-2 cells infected with SARS-COV-2 to IC50 of SARS-COV 2 infected in human Caco-2 cells; type: toxicity, cell-based; settings: read-out: Selectivity Index
[12] = system: SARS-CoV-2; test: Antiviral activity against SARS-COV 2 infected in monkey Vero E6 cells assessed as inhibition of viral replication at MOI of 0.01 and incubated after 2 hrs post infection for 48 hrs by direct yield reduction assay; type: functional, organism-based; settings: Severe acute respiratory syndrome coronavirus 2, Vero C1008
[13] = Selectivity index, ratio of CC50 for African green monkey Vero E6 cells infected with SARS-COV-2 to IC50 for SARS-COV 2 infected in monkey Vero E6 cells; type: toxicity, cell-based, Vero C1008; settings: read-out: Selectivity Index
[14] = system: Calu-3; test: as §1; type: cell-based; settings: calu-3; outline: as §2
[15] = system: SARS-CoV-2; test: Antiviral activity against SARS-COV 2 infected in human Huh-7 cells; type: functional, organism-based; settings: Severe acute respiratory syndrome coronavirus 2, Huh-7
[16] = system: SARS-CoV-2; test: Antiviral activity against SARS-COV 2 infected in human Caco-2 cells; type: functional, organism-based; settings: Severe acute respiratory syndrome coronavirus 2, Caco-2
[17] = system: SARS-CoV-2; test: Antiviral activity against SARS-COV 2 infected in African green monkey Vero E6 cells; type: functional, organism-based; settings: Severe acute respiratory syndrome coronavirus 2, Vero C1008
[18] = Selectivity index, ratio of CC50 for human A549 cells to IC50 for Influenza A Puerto Rico/8/34/H1N1 infected in human A549 cells; type: toxicity, cell-based; settings: read-out: Selectivity Index
Outline: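 MDCK or A549 cells (2.5 × 10⁵/well) infected with A/Puerto Rico/8/34 H1N1 for 1 h at 37 °C, then washed. Compound (0.5–20 μM) added in 2% FBS medium for 24 h, with DMSO final ≤0.2%. Virus in supernatants read by hemagglutination. CC₅₀ by MTT (2 × 10⁴ cells/well, same concentrations, 24 h, absorbance 570 nm). SI = CC₅₀/IC₅₀.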

[19] = system: Influenza A virus; test: Antiviral activity against Influenza A Puerto Rico/8/34/H1N1 infected in human A549 cells assessed as inhibition of viral replication after 24 hrs by hemagglutination assay; type: functional, organism-based; settings: A/Puerto Rico/8/1934(H1N1), A549, 24 h
[20] = Cytotoxicity against human A549 cells assessed as reduction in cell viability measured after 24 hrs by MTT assay; type: cell-based; settings: A549 cells
[21] = Cytotoxicity against human Huh-7 cells assessed as reduction in cell viability by Celltiter-Glo luminescent cell viability assay; type: cell-based; settings: Huh-7 cells; outline: as §2
[22] = system: dengue virus type 2; test: Antiviral activity against Dengue virus serotype 2 New Guinea C infected in pre-seeded Huh-7 cells assessed as inhibition of viral replication incubated for 72 hrs by immunodetection based direct yield reduction assay; type: functional, organism-based; settings: Dengue virus, New Guinea C, Huh-7, 72 h; read-out: IC50
[23] = system: dengue virus type 2; test: Antiviral activity against Dengue virus serotype 2 New Guinea C infected in pre-seeded Huh-7 cells assessed as inhibition of viral replication incubated for 72 hrs by immunodetection based plaque reduction assay; type: functional, organism-based; settings: Huh-7, 72 h
[24] = Selectivity index, ratio of CC50 for human Huh-7 cells to IC50 for Dengue virus serotype 2 New Guinea C infected in pre-seeded Huh-7 cells assessed as inhibition of viral replication incubated for 72 hrs by immunodetection based secondary yield reduction assay; type: toxicity, cell-based; settings: read-out: Selectivity Index
[25] = Selectivity index, ratio of CC50 for human Huh-7 cells to IC50 for Dengue virus serotype 2 New Guinea C infected in pre-seeded Huh-7 cells assessed as inhibition of viral replication incubated for 72 hrs by immunodetection based direct yield reduction assay; type: toxicity, cell-based; settings: read-out: Selectivity Index
Outline: (§4)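 Direct yield reduction in Huh7 cells (7000/well), infected with 50 TCID₅₀ of DENV or ZIKV, or 25 TCID₅₀ of WNV. Adsorption 1 h at 37 °C, then virus removed and serial compound dilutions added. Incubated 72 h (DENV, ZIKV) or 48 h (WNV). Viral antigen immunodetected on the monolayer. IC₅₀ by non-linear regression, mean of three experiments. SI = CC₅₀ (Huh7, CellTiter-Glo luminescence)/IC₅₀.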

[26] = Selectivity index, ratio of CC50 for human Huh-7 cells to IC50 for Dengue virus serotype 2 New Guinea C infected in pre-seeded Huh-7 cells assessed as inhibition of viral replication incubated for 72 hrs by immunodetection based plaque reduction assay; type: toxicity, cell-based; settings: read-out: Selectivity Index
[27] = system: Zika virus; test: Antiviral activity against Zika virus H/PF/2013 infected in pre-seeded Huh-7 cells assessed as inhibition of viral replication incubated for 72 hrs by immunodetection based secondary yield reduction assay; type: functional, organism-based; settings: H/PF/2013, Huh-7, 72 h
[28] = system: Zika virus; test: Antiviral activity against Zika virus H/PF/2013 infected in pre-seeded Huh-7 cells assessed as inhibition of viral replication incubated for 72 hrs by immunodetection based direct yield reduction assay; type: functional, organism-based; settings: H/PF/2013, Huh-7, 72 h; outline: as §4
[29] = system: Zika virus; test: Antiviral activity against Zika virus H/PF/2013 infected in pre-seeded Huh-7 cells assessed as inhibition of viral replication incubated for 72 hrs by immunodetection based plaque reduction assay; type: functional, organism-based; settings: H/PF/2013, Huh-7, 72 h
[30] = Selectivity index, ratio of CC50 for human Huh-7 cells to IC50 for Zika virus H/PF/2013 infected in pre-seeded Huh-7 cells assessed as inhibition of viral replication incubated for 72 hrs by immunodetection based secondary yield reduction assay; type: toxicity, cell-based; settings: read-out: Selectivity Index
[31] = Selectivity index, ratio of CC50 for human Huh-7 cells to IC50 for Zika virus H/PF/2013 infected in pre-seeded Huh-7 cells assessed as inhibition of viral replication incubated for 72 hrs by immunodetection based direct yield reduction assay; type: toxicity, cell-based; settings: read-out: Selectivity Index; outline: as §4
[32] = Selectivity index, ratio of CC50 for human Huh-7 cells to IC50 for Zika virus H/PF/2013 infected in pre-seeded Huh-7 cells assessed as inhibition of viral replication incubated for 72 hrs by immunodetection based plaque reduction assay; type: toxicity, cell-based; settings: read-out: Selectivity Index
[33] = system: West Nile virus; test: Antiviral activity against West Nile virus lineage 1 (Italy/2009) infected in pre-seeded Huh-7 cells assessed as inhibition of viral replication incubated for 48 hrs by immunodetection based direct yield reduction assay; type: functional, organism-based; settings: West Nile virus, lineage 1 (Italy/2009), Huh-7, 48 h; read-out: IC50
[34] = system: West Nile virus; test: Antiviral activity against West Nile virus lineage 1 (Italy/2009) infected in pre-seeded Huh-7 cells assessed as inhibition of viral replication incubated for 48 hrs by immunodetection based plaque reduction assay; type: functional, organism-based; settings: Huh-7, 48 h
[35] = Selectivity index, ratio of CC50 for human Huh-7 cells to IC50 for West Nile virus lineage 1 (Italy/2009) infected in pre-seeded Huh-7 cells assessed as inhibition of viral replication incubated for 48 hrs by immunodetection based direct yield reduction assay; type: toxicity, cell-based; settings: read-out: Selectivity Index; outline: as §4
[36] = Selectivity index, ratio of CC50 for human Huh-7 cells to IC50 for West Nile virus lineage 1 (Italy/2009) infected in pre-seeded Huh-7 cells assessed as inhibition of viral replication incubated for 48 hrs by immunodetection based plaque reduction assay; type: toxicity, cell-based; settings: read-out: Selectivity Index
[37] = Cytotoxicity against MDCK cells assessed as reduction in cell viability measured after 24 hrs by MTT assay; type: cell-based, Canis lupus familiaris; settings: dog, MDCK cells
[38] = system: Influenza A virus; test: Antiviral activity against Influenza A Puerto Rico/8/34/H1N1 infected in MDCK cells assessed as inhibition of viral replication measured in supernatants of infected cells after 24 hrs by hemagglutination assay; type: functional, organism-based; settings: A/Puerto Rico/8/1934(H1N1)
[39] = as §3; type: cell-based, Vero C1008; settings: chlorocebus sabaeus, Vero E6 cells infected with SARS-COV-2; outline: as §2

CN(C)C(=O)COC(=O)Cc1ccc(OC(=O)c2ccc(NC(=N)N)cc2)cc1 [CAMOSTAT]
CC50 [1]: 200 µM
IC50 [2]: 0.82 µM
selectivity ratio [3]: 243
IC50 [4]: 0.04 µM

CCC(CC)COC(=O)[C@H](C)N[P@](=O)(OC[C@H]1O[C@@](C#N)(c2ccc3c(N)ncnn23)[C@H](O)[C@@H]1O)Oc1ccccc1 [REMDESIVIR]
CC50 [5]: 77 µM
IC50 [6]: 0.004 µM
selectivity ratio [7]: 19200
CC50 [8]: 166 µM
CC50 [9]: 80 µM
IC50 [10]: 0.01 µM
selectivity ratio [11]: 8000
IC50 [12]: 6 µM
selectivity ratio [13]: 28
CC50 [14]: 97 µM
IC50 [2]: 0.11 µM
selectivity ratio [3]: 882
IC50 [15]: 0.002 µM
IC50 [16]: 0.38 µM
IC50 [17]: 26.9 µM

NC(=O)c1ncn([C@@H]2O[C@H](CO)[C@@H](O)[C@H]2O)n1 [RIBAVIRIN]
selectivity ratio [18]: > 1.3
IC50 [19]: 37.4 µM
CC50 at 24 h [20]: > 50 µM
CC50 [21]: 200 µM
IC50 [22]: 7.6 µM
IC50 [23]: 4.1 µM
selectivity ratio at 72 h [24]: 50
selectivity ratio at 72 h [25]: 26
selectivity ratio at 72 h [26]: 49
IC50 [27]: 4.4 µM
IC50 [28]: 3.8 µM
IC50 [29]: 2.2 µM
selectivity ratio at 72 h [30]: 45
selectivity ratio at 72 h [31]: 53
selectivity ratio at 72 h [32]: 91
IC50 [33]: 9.5 µM
IC50 [34]: 6.7 µM
selectivity ratio at 48 h [35]: 21
selectivity ratio at 48 h [36]: 30
CC50 at 24 h [37]: > 50 µM
IC50 [38]: 9.5 µM
CC50 [39]: > 400 µM
IC50 [12]: 110 µM
